Measurements reported in ChEMBL document CHEMBL1177865, “Synthesis and anticancer activity of some novel 2-substituted benzimidazole derivatives” (Eur J Med Chem, 2010).
Values after ≈ are worked out from the molar mass of the structure shown.

Legend:
Type in all cases: functional, cell-based
MCF7 = experiment: Cytotoxicity against human MCF7 cells after 48 hrs by sulforhodamine B assay; conditions: MCF7, 48 h
Summary of the method: (§1)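 Cells seeded at 10^4 per well and allowed to attach for 24 h, then exposed to compound at 0, 1, 2.5, 5 and 10 μg/ml, triplicate wells per dose, 48 h at 37 °C, 5% CO2. Fixed, stained with sulforhodamine B, excess dye removed with acetic acid, bound dye dissolved in Tris EDTA, absorbance read. IC50 (μg/ml, 50% survival reduction) taken from triplicate dose–response curves.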

HepG2 = experiment: Cytotoxicity against human HepG2 cells after 48 hrs by sulforhodamine B assay; conditions: HepG2, 48 h; summary of the method: as §1
HCT-116 = experiment: Cytotoxicity against human HCT116 cells after 48 hrs by sulforhodamine B assay; conditions: HCT-116, 48 h; summary of the method: as §1

SMILES	IC50 (MCF7) [µg/mL]	IC90 (MCF7) [µg/mL]	IC50 (HepG2) [µg/mL]	IC90 (HepG2) [µg/mL]	IC50 (HCT-116) [µg/mL]	IC90 (HCT-116) [µg/mL]
N#C/C(=C\c1ccc(F)cc1)c1nc2cc(Cl)ccc2[nH]1	3.41 (≈ 11.5 µM)	13.3 (≈ 44.8 µM)	0.55 (≈ 1.85 µM)	7.62 (≈ 25.6 µM)	8.4 (≈ 28.2 µM)	14.8 (≈ 49.8 µM)
COc1cccc2c1C(=O)c1c(O)c3c(c(O)c1C2=O)C[C@@](O)(C(=O)CO)C[C@@H]3O[C@H]1C[C@H](N)[C@H](O)[C@H](C)O1 [DOXORUBICIN]		8.77 (≈ 16.1 µM)	0.59 (≈ 1.09 µM)	6.82 (≈ 12.5 µM)	0.65 (≈ 1.2 µM)	7.32 (≈ 13.5 µM)
COc1ccccc1C1=CS/C(=C(\C#N)c2nc3cc(C(=O)O)ccc3[nH]2)N1c1ccc(Br)cc1	2.85 (≈ 5.23 µM)	13.2 (≈ 24.3 µM)	3.16 (≈ 5.79 µM)	9.31 (≈ 17.1 µM)	3.75 (≈ 6.88 µM)	12.1 (≈ 22.1 µM)
N#CC(=C1CCCCC1)c1nc2cc(C(=O)O)ccc2[nH]1	2.15 (≈ 7.64 µM)	11.7 (≈ 41.6 µM)	1.65 (≈ 5.87 µM)	8.61 (≈ 30.6 µM)	8.25 (≈ 29.3 µM)	14.2 (≈ 50.4 µM)
Nc1c(-c2nc3cc(C(=O)O)ccc3[nH]2)sc(=S)n1Cc1ccccc1	3.51 (≈ 9.18 µM)	14.1 (≈ 36.8 µM)	0.55 (≈ 1.44 µM)	7.53 (≈ 19.7 µM)	4.23 (≈ 11.1 µM)	14 (≈ 36.7 µM)
N#C/C(=C1\SCCCN1c1ccccc1)c1nc2cc(C(=O)O)ccc2[nH]1	4.04 (≈ 10.7 µM)	15 (≈ 39.9 µM)	1.87 (≈ 4.97 µM)	8.8 (≈ 23.4 µM)	9.39 (≈ 24.9 µM)	14.7 (≈ 39.1 µM)
N#C/C(=C1\SCC(=O)N1c1ccccc1)c1nc2cc(Cl)ccc2[nH]1	2.83 (≈ 7.71 µM)	12.6 (≈ 34.4 µM)	0.93 (≈ 2.54 µM)	7.89 (≈ 21.5 µM)	3.72 (≈ 10.1 µM)	12 (≈ 32.8 µM)
N#C/C(=C1\SC(=O)CN1C1CCCCC1)c1nc2cc(C(=O)O)ccc2[nH]1	3.83 (≈ 10 µM)	15 (≈ 39.3 µM)	1.35 (≈ 3.53 µM)	9.15 (≈ 23.9 µM)	5.52 (≈ 14.4 µM)	14.1 (≈ 36.9 µM)
